The list is not random: actives were taken first. Their share in the collection is about 4%.
bCat nuc transl: beta-catenin nuclear translocation modulation; nuclear translocation activity, % at 5 µM; 190,000 tested, 0.3% active; HeLa beta-catenin nuclear translocation, immunofluorescence imaging;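 active means nuclear translocation activity above 50% at 5 µM, with a well cell count of 50 or more; inconclusive means wells under 50 cells across six images, flagged as toxic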;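 further: per-cell ratio of nuclear to cytoplasmic median beta-catenin stain intensity; plate controls were DMSO negative control for no effect and GSK-3 inhibitor IX positive control for full effect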
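System: Human HeLa cells, endogenous beta-catenin | Compound dosing: 5 µM primary, 0.02–20 µM confirmation | Timing: 24 h compound exposure at 37°C, 5% CO2 | Measured by: Fluorescence imaging of beta-catenin antibody stain plus DAPI | Read-out basis: % activation of per-cell nuclear versus cytoplasmic median beta-catenin signal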
WT yeast gro inh: growth inhibition of WT yeast, mitochondrial fusion screen; mitochondrial fusion phenotypic screen, WT strain; inhibition, % at 10 µM; 190,000 tested, 2.1% active; in the data active means inhibition above about 58%; tested in S. cerevisiae
MT stabilize HCS: microtubule stabilization, imaging screen; 200,000 tested, 0.83% active; AID 2205; % tubulin-high responders, % at 10 µM; HeLa tubulin immunostaining HCS, 24 h; share of cells brighter than vehicle mean+2SD;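 active means plate Z-score above 3 for both tubulin-high and condensed-nucleus cell shares, with cell loss under 80%, at 10 µM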;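 further: anti alpha tubulin signal scored within the nucleus-defined area of each cell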
Pf gamet viab: P. falciparum stage V gametocyte viability inhibition; 150,000 tested, 0.065% active; P. falciparum stage V gametocytes, ATP luminescence, 24 h; AID 743093; inhibition, % at 10.9 µM;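 active means inhibition above the mean plus 3 SD of compounds within the control limits, set per campaign, cut at about 38% in these data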;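 further: 0% = DMSO wells and 100% = medium only without gametocytes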
Cl transport mod: modulates chloride dependent transport by human KCC2; KCC2 cells, thallium flux FluoZin-2 fluorescence; B-score of Tl+ flux slope (higher = more flux/activation; lower = inhibition) at 10 µM; 190,000 tested, 2.2% active; Q9H2X9;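 active means thallium flux slope and its plate-corrected score both differing from the plate sample mean at a set confidence after two filtering rounds, in either direction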;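 further: slope of fluorescence scaled to starting intensity during 10 to 20 s after thallium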
* hit, by the source's call; ? = inconclusive; · = not tested or not shown.

SMILES	bCat nuc transl	WT yeast gro inh	MT stabilize HCS	Pf gamet viab	Cl transport mod
CCCCc1n[nH]c(=S)n1Cc1ccccc1	-4	6	5	·	-0.044
O=C(COC(=O)C12CC3CC(CC(C3)C1)C2)NC12CC3CC(CC(C3)C1)C2	0	80*	4	·	0.32
O=C(NCC1CCCN(Cc2ccc3nonc3c2)C1)c1ccc(F)cc1 (stereo not given)	2	0	4	0	-0.21
C=CCSC1=NC(N)=C(C#N)C2(CCCCC2)C1C(N)=O (stereo not given)	-3	0	5	3	0.56
Cc1ccc(S(=O)(=O)NNC(=S)NC(=O)c2ccc([N+](=O)[O-])cc2)cc1	0	-24	2	·	0.35
Cc1ccc(NC(=S)N(CCN(C)C)C(C)c2ccco2)cc1C (stereo not given)	3	-4	2	·	0.24
O=C(NC1CCCCCC1)C1Cc2ccccc2CN1C(=O)c1ccco1 (stereo not given)	-1	3	3	-9	-1.1
CCc1c(C)sc2nc(C(C)C)nc(SCC(=O)N3CCc4ccccc4C3)c12	0	61*	1	·	·
O=C1CNC(=O)/C(=C/c2cccs2)N1	0	11	3	·	·
O=C(O)C1CN(C(=O)c2cccc(Br)c2)C1	-1	-1	2	-5	1.5
CCOc1ccc(-c2nnn(CC(=O)c3cc(OC)ccc3OC)n2)cc1	1	-16	50*	15	·
CCOc1ccc(NS(=O)(=O)c2cc(NC(=O)c3cccc(C)c3)ccc2Cl)cc1	12	13	23*	·	-0.65
Cc1nc2nc(-c3cccs3)[nH]c2cc1Br	·	·	·	14	·
CC(C)CC(c1nnnn1C1CCCCC1)N1CCN(c2ncccn2)CC1 (stereo not given)	-1	42	5	·	0.64
c1ccc(-c2nc(-n3nc4ccccc4n3)nc3ccccc23)cc1	·	49	4	·	·
Cc1ccnc(NS(=O)(=O)c2ccc(NC(=O)C3C4C=CC(C4)C3C(=O)O)cc2)n1 (stereo not given)	-3	9	6	-1	-4
CCC(=O)Nc1nonc1-c1nc2ccccc2n1Cc1cccc2ccccc12	101*	10	13	-6	-1
O=C(N/N=C/c1ccco1)c1cc([N+](=O)[O-])cc([N+](=O)[O-])c1	-7	5	3	-47	5
CCC(=O)NC1OC(CO)C(O)C(O)C1O (stereo not given)	0	2	4	15	-0.081
C=CCN(CC=C)C(=S)NC(=O)c1ccc(C)c(Br)c1	0	51	1	-1	45*
O=C(Nc1sc2c(c1C(=O)O)CCCCC2)c1ccccc1	-3	2	2	-3	1.6
O=C1c2oc3ccc(Cl)cc3c(=O)c2C(c2ccco2)N1CCN1CCOCC1 (stereo not given)	-3	5	4	·	5.6*
CC(C)N(Cc1nc(-c2ccc(Cl)cc2)no1)C(=O)CN(C)S(=O)(=O)c1ccc(Cl)cc1	-1	44	3	·	·
COc1cc(C2CC(=O)N(c3ccc(C)cc3)C(=O)C2)cc(OC)c1OC	75*	·	·	-19	1.2
Clc1cccc(-c2cc3nc4c(c(N5CCN(c6cnccn6)CC5)n3n2)CCCC4)c1	2	70*	3	-22	-0.43
SMILES	bCat nuc transl	WT yeast gro inh	MT stabilize HCS	Pf gamet viab	Cl transport mod
COc1cc(C(=O)NCC(c2ccccc2)N(C)C)ccc1OCC(=O)N1CCOCC1 (stereo not given)	-4	-20	1	-3	0.57
Cc1ccc(S(=O)(=O)Nc2ccccc2CNc2ccc(Br)cn2)cc1	2	65*	2	-3	0.22
CCn1c(=S)[nH]c2scc(-c3cccs3)c2c1=O	-2	25	3	17	60*
COc1ccc(N2CCN(C(=O)CC34CC5CC(CC(C5)C3)C4)CC2)c([N+](=O)[O-])c1	3	66*	3	3	0.44
CCSc1nc(-c2ccccc2)c(C#N)c(=O)[nH]1	2	-8	4	·	·
Cc1cccc(C)c1OCCNC(=O)c1ccc2ccccc2n1	0	68*	2	-6	-0.73
Cc1nc2c(-c3ccc(F)cc3)c(C)nn2c(C)c1CCC(=O)N1CCN(c2ccccc2)CC1	·	39	6	·	·
O=C(NCCOc1ccc(Cl)cc1)c1ccc2ccccc2n1	-1	62*	3	-12	-0.0053
Cc1ccccc1NC(=S)NCc1ccc2[nH]c3c(c2c1)CCCC3	-1	79*	4	·	-0.51
O=C(COC(=O)c1ccccn1)Nc1cccc(Cl)c1Cl	-6	97*	1	·	·
CCn1c(-c2ccco2)n[nH]c1=S	·	-3	3	1	0.043
O=C(NN1CCOCC1)C12CC3CC(CC(C3)C1)C2	-2	-1	2	-9	0.29
CCOC(=O)c1c(N)sc(C(O)(C(F)(F)F)C(F)(F)F)c1-c1ccccc1	·	97*	2	-6	0.38
CCCCOc1ccc(Nc2cc(Cl)ccc2C(=O)O)cn1	0	·	·	·	13*
COc1ccc(S(=O)(=O)Nc2cc(Cl)ccc2OC)cc1	45	4	24*	·	-0.38
O=C(CSc1nnnn1-c1ccccc1)Nc1nsc(-c2ccc(Cl)cc2)n1	0	20	5	7	-0.47
O=C(NCc1ccccc1)/C(=C/c1ccc(OC(F)F)cc1)c1ccccc1	-1	63*	2	·	-0.84
CN(C)/C=C(\C=N\OCc1ccc(Cl)cc1Cl)C(=O)Nc1ccc(Cl)c(Cl)c1	-2	84*	4	15	·
COc1ccc(NC(=O)N2CCCC(c3nc(-c4ccc(C(C)C)cc4)no3)C2)cc1 (stereo not given)	-2	72*	3	·	0.23
CC(C)(C)C(=O)Nc1ccnc(-c2cccnc2)n1	·	73*	3	·	1.7
Cc1c(C(=O)C(=O)N2CCN(C)CC2)c2ccccc2n1C	-5	-7	2	24	0.45
CN(CC(=O)Nc1c(Cl)cccc1Cl)C(=O)CCCN1C(=O)c2ccccc2C1=O	-5	-13	1	12	0.23
O=C(Nc1cccc(-c2nc3ccccc3o2)c1)c1cccnc1	-1	-12	3	18	-0.45
CCOC(=O)c1c(-c2ccccc2)c2cc(OC)ccc2n1CCCN(C)C	·	·	·	-25	·
COc1ccc(N/C=C/C(=O)c2sc(-c3ccccc3)nc2C)cc1	·	23	52*	·	-2.1
COc1ccc(CNC(=O)CSc2n[nH]c(C)c2[N+](=O)[O-])cc1	0	-3	2	5	0.32
Cc1ccc(-c2nn(-c3cc(N4CCNCC4)ccc3[N+](=O)[O-])c(=O)c3ccccc23)cc1	13	10	18	·	2.1
Cc1ccc(N(CN2CCCC2=O)C(=O)c2ccc(C)c(C)c2)cc1	0	-2	2	·	·
Cc1cccc(NC(=O)c2cc3n(n2)C(C(F)(F)F)CC(c2ccc4c(c2)OCO4)N3)c1 (stereo not given)	·	67*	4	·	-0.3

Assay outcomes (PubChem BioAssay)
